The results in this text go back to ChEMBL document CHEMBL4699545, “Non-cytotoxic 1,2,3-triazole tethered fused heterocyclic ring derivatives display Tax protein inhibition and impair HTLV-1 infected cells” (Bioorg Med Chem, 2020).

Data set [1] has as its system MT2. Put plainly: Cytotoxicity against human MT2 cells infected with HTLV-1 assessed as reduction in metabolic activity at 50 uM incubated for 72 hrs in presence of resazurin by resazurin reduction method relative to control. It counts as functional. The method, boiled down:
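MT-2 cells incubated with compound at a final 50 µM in 0.5% DMSO for 72 h at 37 °C, 5% CO₂. Resazurin (10 µM) was added for the final 4 h and fluorescence read at 590 nm; medium-only wells gave background. RFU normalized between 0.5% DMSO (0) and 20 µM etoposide (100) controls. Three independent days.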
A general note: Alamar Blue is a resazurin reagent that responds to reducing activity.

The test system of data set [2] is MT2. Briefly: Cell cycle arrest in human MT2 cells infected with HTLV-1 assessed as accumulation at S phase at 50 uM incubated for 72 hrs by RNaseA/propidium iodide staining based FACSCalibur flow cytometry. It counts as functional. In short, it runs like this:
(§1)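 MT-2 cells (3 × 10⁵/well) exposed to compound (300 µM stock, 100 µl added to 500 µl cells) for 72 h at 37 °C, 5% CO₂. Cells were PBS-washed and fixed in ice-cold 70% ethanol overnight at -20 °C, then RNase A treated 30 min at 37 °C and PI stained. 10,000 events were acquired and phase percentages modelled. Triplicate, mean ± SD; one-way ANOVA/Tukey versus 0.5% DMSO.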
(In general: Flow cytometry measures light scatter and fluorescence of single cells or particles in a stream.)

For data set [3], the system named is MT2. Briefly: Cell cycle arrest in human MT2 cells infected with HTLV-1 assessed as accumulation at G0/G1 phase at 50 uM incubated for 72 hrs by RNaseA/propidium iodide staining based FACSCalibur flow cytometry. It counts as functional. In short, it runs like this:
as §1

The test system of data set [4] is MT2. Put plainly: Cell cycle arrest in human MT2 cells infected with HTLV-1 assessed as accumulation at G2/M phase at 50 uM incubated for 72 hrs by RNaseA/propidium iodide staining based FACSCalibur flow cytometry. It counts as functional. The method, boiled down: as §1
Data set [5] has as its system MT2. Put plainly: Induction of apoptosis in human MT2 cells infected with HTLV-1 assessed as activation of caspase-3/7 at 50 uM measured after 72 hrs by CellEvent caspase 3/7 green detection reagent based assay. In kind it is functional, cell-based. In short, it runs like this: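 MT-2 cells (3 × 10⁵/well) were exposed to compound (300 µM stock, 100 µl into 500 µl) for 72 h at 37 °C, 5% CO₂. CellEvent caspase-3/7 green reagent was added for 45 min at room temperature in the dark. 10,000 events were acquired, and the percentage of active caspase-3/7⁺ cells was taken within an FSC/SSC live-cell gate. Triplicate, mean ± SD, ANOVA/Tukey versus 0.5% DMSO.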

Data set [6] concerns MT2. Put plainly: Induction of apoptosis in human MT2 cells infected with HTLV-1 at 50 uM measured after 72 hrs by annexinV-Cy5/propidium iodide staining based FACSCalibur flow cytometry. It counts as functional, cell-based. The method, boiled down:
(§2)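 MT-2 cells (3 × 10⁵/well) were treated for 72 h at 37 °C, 5% CO₂, then stained with annexin-V Cy5/PI per kit. Within an FSC/SSC live-cell gate, total annexin-V⁺ cells (early PI⁻ plus late PI⁺) were counted by flow cytometry. 0.5% DMSO served as negative control and etoposide 20 µM as positive. Triplicate, mean ± SD, ANOVA/Tukey.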

A further data set deals with Huh-7. Put plainly: Cytotoxicity against human Huh-7 cells assessed as reduction in cell viability by measuring viability index at 50 uM after 72 hrs in presence of resazurin by resazurin reduction method. The conditions noted are these: huh-7, 72 h. In kind it is cell-based. In short, it runs like this: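 Huh-7 cells (3.6 × 10⁴ cells/mL) were exposed to twofold serial dilutions in PBS, 10 points from 50 µM, for 72 h at 37 °C, 5% CO₂. Resazurin (10 µM) was added for the final 4 h and fluorescence read. Viability = RFU treated / mean RFU of 0.5% DMSO wells.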

Data set [7] is described as follows: Effect on HTLV-1 Tax expression in lentiviral pLVX-TET3G transduced human Jurkat LTR-GFP inducible Tax assessed as doxycyclin-treated GFP negative PI positive dead cells at 50 uM after 72 hrs by flow cytometry (reference value: 16.82 +/- 3.37 %).
In data set [8] the test system is MT2. Put plainly: Induction of apoptosis in human MT2 cells infected with HTLV-1 at 50 uM measured after 72 hrs by annexinV-Cy5/propidium iodide staining based FACSCalibur flow cytometry (reference value: 18.7 +/- 5.33 %). In kind it is functional. In short, it runs like this: as §2
Data set [9] concerns MT2. Briefly: Cytotoxicity against human MT2 cells infected with HTLV-1 assessed as reduction in metabolic activity at 20 uM incubated for 72 hrs in presence of resazurin by resazurin reduction method. In kind it is functional, cell-based. The method, boiled down:
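Reference etoposide at 20 µM (final, 0.5% DMSO) served as the positive control in the MT-2 resazurin screen. Cells were incubated 72 h, with 10 µM resazurin added for the last 4 h, and fluorescence read at 590 nm. Three independent days.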

Data set [10] has as its system MT2. Put plainly: Cell cycle arrest in human MT2 cells infected with HTLV-1 assessed as accumulation at G2/M phase at 20 uM incubated for 72 hrs by RNaseA/propidium iodide staining based FACSCalibur flow cytometry. In kind it is functional. The method, boiled down:
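Etoposide 20 µM used as reference in MT-2 cell cycle assay: 3 × 10⁵ cells/well, 72 h at 37 °C. Ethanol fixation (70%, overnight -20 °C), RNase A 30 min at 37 °C, then PI staining. 10,000 events acquired by flow cytometry and G0/G1, S and G2/M fractions modelled. Triplicate, mean ± SD.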

Activity calls are given as the source filed them. The calls are words filed in the database; no cut-off is given here.

One may read the inhibition as the drop in the measured response relative to a control, in per cent. Consider `c1ccc(CN2CCC(Cn3cc(CNc4ncnc5ccccc45)nn3)CC2)cc1`, for which the inhibition at 50 µM in the data set on MT2 [1] was no less than 70%. The result in the data set with MT2 [2], in the data set on MT2 [3] and in the data set on MT2 [4] was inactive.
In the case of `O=C(Cn1cc(CNc2ncnc3ccccc23)nn1)N1CCN(Cc2ccccc2)CC1`, the inhibition at 50 µM with MT2 [1] is no less than 70%. Moreover, the result with MT2 [2], with MT2 [3] and in the data set with MT2 [4] was inactive.
With `O=C(Cn1cc(CSc2nc3ccccc3[nH]2)nn1)N1CCN(Cc2ccccc2)CC1`, in the data set on MT2 [1], the inhibition at 50 µM is no less than 70%. The outcome in the data set on MT2 [2], with MT2 [3] and in the data set on MT2 [4] was inactive.
Consider `Clc1ccc2c(NCCn3cc(CNc4ncnc5ccccc45)nn3)ccnc2c1`, for which the inhibition at 50 µM in the data set with MT2 [1] was no less than 70%. Moreover, the outcome with MT2 [2], with MT2 [3] and with MT2 [4] was inactive. Besides, the result in the data set with MT2 [5] and in the data set on MT2 [6] was Active. Also, the Growth_index with Huh-7 is 0. In addition, the “GFP-PI+ dead cells %” value in data set [7] amounted to 44.88%.
For the compound `COc1cc2ncnc(NCc3cn(CC4CCN(Cc5ccccc5)CC4)nn3)c2cc1OC`, the inhibition at 50 µM in the data set on MT2 [1] was no less than 70%. In addition, the result with MT2 [2], in the data set on MT2 [3] and in the data set on MT2 [4] was inactive. The result in the data set with MT2 [5] and in the data set on MT2 [6] was Active. Besides, the Growth_index in the data set with Huh-7 was 0.65.
`Cc1cc(=O)oc2cc(OCc3cn(CC4CCN(Cc5ccccc5)CC4)nn3)ccc12`: the inhibition at 50 µM in the data set with MT2 [1] is no less than 70%. The outcome in the data set with MT2 [2], in the data set on MT2 [3] and in the data set with MT2 [4] was inactive. For the same compound, the outcome in the data set with MT2 [5] and with MT2 [6] was Active. Besides, the Activity in the data set on MT2 [8] turned out to be 39.96%. Moreover, the Growth_index in the data set on Huh-7 came to 0.61.
`COc1cc2ncnc(NCc3cn(CCNc4ccnc5cc(Cl)ccc45)nn3)c2cc1OC`: the inhibition at 50 µM in the data set on MT2 [1] was no less than 70%. For the same compound, the result in the data set on MT2 [2], in the data set on MT2 [3] and in the data set on MT2 [4] was inactive. Moreover, the result in the data set on MT2 [5] and in the data set with MT2 [6] was Active. Also, the Growth_index in the data set on Huh-7 is reported as 0. Further, the “GFP-PI+ dead cells %” value in data set [7] is 90.98%.
On to `COc1cc([C@@H]2c3cc4c(cc3[C@@H](O[C@@H]3O[C@@H]5CO[C@@H](C)O[C@H]5[C@H](O)[C@H]3O)[C@H]3COC(=O)[C@H]23)OCO4)cc(OC)c1O`, for which the inhibition result in the data set with MT2 [9] was “Active”. Further, the result with MT2 [10] was inactive.
For the compound `O=C1c2ccccc2C(=O)N1Cc1cn(CCNc2ccnc3cc(Cl)ccc23)nn1`, the inhibition at 50 µM in the data set with MT2 [1] was no less than 70%. For the same compound, in the data set on MT2 [2], the result was Active. Moreover, the Growth_index with Huh-7 is 0.85.
